Values joined by “and” are separate entries in the source; they are usually repeats but may differ in a detail not shown here. Equal entries are not always repeated. Non-standard residues stand in square brackets, D forms with d. Residues, ends and D or L forms follow the SMILES beside them. NMeR = CN[C@@H](CCCNC(=N)N)C(=O)O; NMeF = CN[C@@H](Cc1ccccc1)C(=O)O; Sar = CNCC(=O)O
Assays:
Cavia porcellus [1] = species: Cavia porcellus; assay: Compound was evaluated for muscle stimulating potency in isolated guinea pig ilea relative to bradykinin triacetate (1); type: functional, Muscle tissue
Method in brief: (§1)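 Isolated guinea pig ileum segments were used in four-point parallel-line bioassays against bradykinin triacetate, with potency calculated on a weight basis. Doses were given at 4-min intervals in a randomized block design, and the bath was rinsed after peak contraction. Relative potency and fiducial limits were estimated from contraction magnitudes by Finney's method. Only assays without significant deviation from parallelism were accepted.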

Cavia porcellus [2] = species: Cavia porcellus; assay: Compound was evaluated for mean percent change from control contractions of isolated guinea pig ilea produced by Acetylcholine (ACh) at a concentration of 10 ug/mL; type: functional
Method in brief: (§2)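 Isolated guinea pig ileum segments. Two control contractions to each agonist were elicited at regular 3- or 4-min intervals. Three sets of contractions were then elicited in the presence of the test compound, the first set used for equilibration. The mean of the last two treated sets was compared with the mean of the controls and expressed as percent change.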

Cavia porcellus [3] = species: Cavia porcellus; assay: Compound was evaluated for mean percent change from control contractions of isolated guinea pig ilea produced by Prostaglandin E2 (PGE2) at a concentration of 10 ug/mL; type: functional; method in brief: as §2
Cavia porcellus [4] = species: Cavia porcellus; assay: Compound was evaluated for mean percent change from control contractions of isolated guinea pig ilea produced by Bradykinin (Brdkn) at a concentration of 10 ug/mL; type: functional; method in brief: as §2
Cavia porcellus [5] = species: Cavia porcellus; assay: Compound was evaluated for mean percent change from control contractions of isolated guinea pig ilea produced by Acetylcholine (ACh) at a concentration of 1 ug/mL; type: functional; method in brief: as §2
Cavia porcellus [6] = species: Cavia porcellus; assay: Compound was evaluated for mean percent change from control contractions of isolated guinea pig ilea produced by Prostaglandin E2 (PGE2) at a concentration of 1 ug/mL; type: functional; method in brief: as §2
Cavia porcellus [7] = species: Cavia porcellus; assay: Compound was evaluated for mean percent change from control contractions of isolated guinea pig ilea produced by Acetylcholine (ACh) at a concentration of 3 ug/mL; type: functional; method in brief: as §2
Cavia porcellus [8] = species: Cavia porcellus; assay: Compound was evaluated for mean percent change from control contractions of isolated guinea pig ilea produced by Bradykinin (Brdkn) at a concentration of 1 ug/mL; type: functional; method in brief: as §2
Cavia porcellus [9] = species: Cavia porcellus; assay: Compound was evaluated for mean percent change from control contractions of isolated guinea pig ilea produced by Bradykinin (Brdkn) at a concentration of 3 ug/mL; type: functional; method in brief: as §2
Cavia porcellus [10] = species: Cavia porcellus; assay: Compound was evaluated for mean percent change from control contractions of isolated guinea pig ilea produced by Prostaglandin E2 (PGE2) at a concentration of 3 ug/mL; type: functional; method in brief: as §2
Cavia porcellus [11] = species: Cavia porcellus; assay: Compound was evaluated for mean percent change from control contractions of isolated guinea pig ilea produced by Prostaglandin E2 (PGE2) at a concentration of 30 ug/mL; type: functional; method in brief: as §2
Cavia porcellus [12] = species: Cavia porcellus; assay: Compound was evaluated for mean percent change from control contractions of isolated guinea pig ilea produced by Acetylcholine (ACh) at a concentration of 30 ug/mL; type: functional; method in brief: as §2
Cavia porcellus [13] = species: Cavia porcellus; assay: Compound was evaluated for mean percent change from control contractions of isolated guinea pig ilea produced by Bradykinin (Brdkn) at a concentration of 30 ug/mL; type: functional; method in brief: as §2
Cavia porcellus [14] = species: Cavia porcellus; assay: Compound was evaluated for mean percent change from control contractions of isolated guinea pig ilea produced by Acetylcholine (ACh) at a concentration of 0.1 ug/mL; type: functional; method in brief: as §2
Cavia porcellus [15] = species: Cavia porcellus; assay: Compound was evaluated for mean percent change from control contractions of isolated guinea pig ilea produced by Prostaglandin E2 (PGE2) at a concentration of 0.01 ug/mL; type: functional; method in brief: as §2
Cavia porcellus [16] = species: Cavia porcellus; assay: Compound was evaluated for mean percent change from control contractions of isolated guinea pig ilea produced by Acetylcholine (ACh) at a concentration of 1.0 ug/mL; type: functional; method in brief: as §2
Cavia porcellus [17] = species: Cavia porcellus; assay: Compound was evaluated for mean percent change from control contractions of isolated guinea pig ilea produced by Prostaglandin E2 (PGE2) at a concentration of 10.0 ug/mL; type: functional; method in brief: as §2
Cavia porcellus [18] = species: Cavia porcellus; assay: Compound was evaluated for mean percent change from control contractions of isolated guinea pig ilea produced by Acetylcholine (ACh) at a concentration of 0.01 ug/mL; type: functional; method in brief: as §2
Cavia porcellus [19] = species: Cavia porcellus; assay: Compound was evaluated for mean percent change from control contractions of isolated guinea pig ilea produced by Acetylcholine (ACh) at a concentration of 10.0 ug/mL; type: functional; method in brief: as §2
Cavia porcellus [20] = species: Cavia porcellus; assay: Compound was evaluated for mean percent change from control contractions of isolated guinea pig ilea produced by Prostaglandin E2 (PGE2) at a concentration of 0.1 ug/mL; type: functional; method in brief: as §2
Cavia porcellus [21] = species: Cavia porcellus; assay: Compound was evaluated for mean percent change from control contractions of isolated guinea pig ilea produced by Bradykinin (Brdkn) at a concentration of 0.1 ug/mL; type: functional; method in brief: as §2
Cavia porcellus [22] = species: Cavia porcellus; assay: Compound was evaluated for mean percent change from control contractions of isolated guinea pig ilea produced by Bradykinin (Brdkn) at a concentration of 0.01 ug/mL; type: functional; method in brief: as §2
Cavia porcellus [23] = species: Cavia porcellus; assay: Compound was evaluated for mean percent change from control contractions of isolated guinea pig ilea produced by Bradykinin (Brdkn) at a concentration of 10.0 ug/mL; type: functional; method in brief: as §2
Cavia porcellus [24] = species: Cavia porcellus; assay: Compound was evaluated for mean percent change from control contractions of isolated guinea pig ilea produced by Bradykinin (Brdkn) at a concentration of 1.0 ug/mL; type: functional; method in brief: as §2
Cavia porcellus [25] = species: Cavia porcellus; assay: Compound was evaluated for muscle stimulating potency in isolated guinea pig ilea; type: functional, Muscle tissue; method in brief: as §1

| Structure (SMILES) | Potency (Cavia porcellus [1]) | Change (Cavia porcellus [2]) [%] | Change (Cavia porcellus [3]) [%] | Change (Cavia porcellus [4]) [%] | Change (Cavia porcellus [5]) [%] | Change (Cavia porcellus [6]) [%] | Change (Cavia porcellus [7]) [%] | Change (Cavia porcellus [8]) [%] | Change (Cavia porcellus [9]) [%] | Change (Cavia porcellus [10]) [%] | also measured |
| --- | --- | --- | --- | --- | --- | --- | --- | --- | --- | --- | --- |
| CN(C(=O)[C@H](Cc1ccccc1)NC(=O)[C@@H]1CCCN1C(=O)[C@H](CO)NC(=O)[C@H](Cc1ccccc1)NC(=O)CNC(=O)[C@@H]1CCCN1C(=O)[C@@H]1CCCN1C(=O)[C@@H](N)CCCN=C(N)N)[C@@H](CCCN=C(N)N)C(=O)O | 0.0046 | -28 | 7 | -64 |  |  |  |  |  |  |  |
| CN(C(=O)[C@@H]1CCCN1C(=O)[C@H](CO)NC(=O)[C@H](Cc1ccccc1)NC(=O)CNC(=O)[C@@H]1CCCN1C(=O)[C@@H]1CCCN1C(=O)[C@@H](N)CCCN=C(N)N)[C@@H](Cc1ccccc1)C(=O)N[C@@H](CCCN=C(N)N)C(=O)O (H-RPPGFSP[NMeF]R-OH) | 0.015 | -75 | -88 | -97 | -6 | -17 | -41 | -27 | -81 | -60 |  |
| CN(C(=O)CNC(=O)[C@@H]1CCCN1C(=O)[C@@H]1CCCN1C(=O)[C@@H](N)CCCN=C(N)N)[C@@H](Cc1ccccc1)C(=O)N[C@@H](CO)C(=O)N1CCC[C@H]1C(=O)N[C@@H](Cc1ccccc1)C(=O)N[C@@H](CCCN=C(N)N)C(=O)O (H-RPPG[NMeF]SPFR-OH) | 0.01 | -31 | 1 | -32 |  |  |  |  |  |  |  |
| CN(CC(=O)N[C@@H](Cc1ccccc1)C(=O)N[C@@H](CO)C(=O)N1CCC[C@H]1C(=O)N[C@@H](Cc1ccccc1)C(=O)N[C@@H](CCCN=C(N)N)C(=O)O)C(=O)[C@@H]1CCCN1C(=O)[C@@H]1CCCN1C(=O)[C@@H](N)CCCN=C(N)N (H-RPP[Sar]FSPFR-OH) | 0.0039 | -58 | -85 | -25 | -32 | -20 | -9 | 5 | 21 | -27 | Change (Cavia porcellus [11]): -69%; Change (Cavia porcellus [12]): -70%; Change (Cavia porcellus [13]): -40% |
| CN[C@@H](CCCN=C(N)N)C(=O)N1CCC[C@H]1C(=O)N1CCC[C@H]1C(=O)NCC(=O)N[C@@H](Cc1ccccc1)C(=O)N[C@@H](CO)C(=O)N1CCC[C@H]1C(=O)N[C@@H](Cc1ccccc1)C(=O)N[C@@H](CCCN=C(N)N)C(=O)O (H-[NMeR]PPGFSPFR-OH) | 0.61 |  |  |  |  |  |  |  |  |  | Change (Cavia porcellus [14]): -67%; Change (Cavia porcellus [15]): -28%; Change (Cavia porcellus [16]): -100%; Change (Cavia porcellus [17]): -95% and -83%; Change (Cavia porcellus [18]): -29%; Change (Cavia porcellus [19]): -97%; Change (Cavia porcellus [20]): -88%; Change (Cavia porcellus [21]): -100%; Change (Cavia porcellus [22]): -88%; Change (Cavia porcellus [23]): -100%; Change (Cavia porcellus [24]): -100% |
| N=C(N)NCCC[C@H](NC(=O)[C@H](Cc1ccccc1)NC(=O)[C@@H]1CCCN1C(=O)[C@H](CO)NC(=O)[C@H](Cc1ccccc1)NC(=O)CNC(=O)[C@@H]1CCCN1C(=O)[C@@H]1CCCN1C(=O)[C@@H](N)CCCNC(=N)N)C(=O)O [BRADYKININ] (H-RPPGFSPFR-OH) |  |  |  |  |  |  |  |  |  |  | Potency (Cavia porcellus [25]): 1 |

From ChEMBL document CHEMBL1121616, “Bradykinin analogues containing N alpha-methyl amino acids” (1980)
